CC50, SI and EC50 data for 40 compounds are collected here from ChEMBL document CHEMBL1131141, “Novel 1,1,3-trioxo-2H,4H-thieno[3,4-e][1,2,4]thiadiazine derivatives as non-nucleoside reverse transcriptase inhibitors that inhibit human immunodeficiency virus type 1 replication” (J Med Chem, 1998).

Each structure is given as a SMILES string. Bounds are passed on as bounds.

Assay [1] relates to MT4. The assay can be described thus: Dose required to reduce the viability of mock-infected cells by 50%, determined by MTT method. The settings on record: Homo sapiens. Type of assay: functional. In short, it runs like this:
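Mock-infected MT-4 cells; value is the dose lowering cell viability by 50%, read out by MTT assay. Mean of at least two separate experiments.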

Assay [2] has as its system Human immunodeficiency virus 1. The assay can be described thus: Selectivity index was measured as the ratio of CC50(HIV-1) to that of EC50(HIV-1); SI Selectivity Index. Type of assay: functional.
Assay [3] relates to MT4. The assay is described as follows: Dose required to achieve 50% protection of MT-4 cells from HIV-1(IIIB) induced cytopathogenicity, determined by […] method. Type of assay: functional, cell-based. The settings on record: Homo sapiens. The gist of the method:
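MT-4 cells infected with HIV-1(IIIB); value is the dose giving 50% protection against virus-induced cytopathogenicity, read out by MTT viability assay. Mean of at least two separate experiments.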
For orientation: Cytopathic effects are the visible damage that an infection or toxin causes in cultured cells.

Assay [4] can be described thus: Selectivity index was measured as the ratio of CC50(HIV-1) to that of EC50(HIV-1). Type of assay: functional.

Broadly, the CC50 is the concentration giving 50% cytotoxicity. Low readings indicate greater toxicity to the cells, high ones lower toxicity to the cells. As a reminder, the EC50 is the concentration at which the effect is half-maximal. Low values mean greater potency, high ones weaker potency. For `CN1C(=O)N(Cc2cccc(Cl)c2)S(=O)(=O)c2cscc21`, the cytotoxic concentration (CC50) in assay [1] was greater than 729 µM. In addition, the SI in assay [2] is given as greater than 96. Besides, it took 7600 nM to reach a half-maximal effect in assay [3] (EC50).

`O=C1N(Cc2ccc(Cl)cc2)c2cscc2S(=O)(=O)N1Cc1ccccc1` came in with a cytotoxic concentration (CC50) in assay [1] of 18.6 µM. In addition, the SI in assay [2] was found to be 13. In addition, the EC50 in assay [3] is 1400 nM.

`O=C1N(Cc2ccccc2)c2cscc2S(=O)(=O)N1CCc1ccccc1` returned a CC50 in assay [1] of 226 µM. In addition, the SI in assay [2] worked out at 21. Besides, the EC50 in assay [3] came to 10900 nM.

`N#CCN1C(=O)N(Cc2ccccn2)S(=O)(=O)c2cscc21` showed a CC50 in assay [1] greater than 374 µM. The SI in assay [2] was greater than 340. Also, the EC50 in assay [3] turned out to be 1100 nM.

`O=C1N(Cc2ccccc2)c2cscc2S(=O)(=O)N1Cc1ccccn1`: it took 166 µM to reach half-maximal cytotoxicity in assay [1] (CC50). The SI in assay [2] turned out to be 415. Moreover, in assay [3], a half-maximal response (EC50) required 400 nM.

In turn, `CN1C(=O)N(Cc2c(Cl)cccc2Cl)S(=O)(=O)c2cscc21` showed a 50% cytotoxic concentration (CC50) in assay [1] of 528 µM. The SI in assay [2] was less than 1. This compound gave an EC50 in assay [3] greater than 528000 nM.

Take `N#CCN1C(=O)N(Cc2ccccc2)S(=O)(=O)c2cscc21`: half-maximal cytotoxicity in assay [1] (CC50) was put at 503 µM. For the same compound, the SI in assay [2] worked out at 559. In addition, in assay [3], the EC50 amounted to 900 nM.

On to `CCN1C(=O)N(Cc2ccccc2)S(=O)(=O)c2cscc21`, for which the CC50 in assay [1] is greater than 775 µM. For the same compound, in assay [2], the SI is greater than 310. The same compound displayed a concentration for a half-maximal effect (EC50) in assay [3] of 2500 nM.

With `N#CCN1C(=O)N(Cc2cc(F)cc(F)c2)S(=O)(=O)c2cscc21`, in assay [1], the CC50 amounted to 102 µM. The SI in assay [2] amounted to 340. Besides, in assay [3], the concentration for a half-maximal effect (EC50) was found to be 300 nM.

`CCN1C(=O)N(Cc2ccccc2Cl)S(=O)(=O)c2cscc21` displayed a CC50 in assay [1] of 605 µM. The SI in assay [2] came out at 83. In assay [3], this compound returned an EC50 of 7300 nM.

`N#CCN1C(=O)N(Cc2cccc(F)c2)S(=O)(=O)c2cscc21`: the CC50 in assay [1] came to 93.6 µM. Moreover, in assay [2], the SI worked out at 1872. The same compound yielded a concentration giving a half-maximal response (EC50) in assay [3] of 50 nM.

Turning to `N#CCN1C(=O)N(Cc2cccc(Br)c2)S(=O)(=O)c2cscc21`, it took 68.6 µM to reach half-maximal cytotoxicity in assay [1] (CC50). In assay [2], the SI is reported as 762. The compound further gave an EC50 in assay [3] of 90 nM.

With `CCN1C(=O)N(Cc2cccc(Cl)c2)S(=O)(=O)c2cscc21`, in assay [1], the CC50 was greater than 701 µM. Moreover, the SI in assay [2] was greater than 334. In assay [3], this compound yielded an EC50 of 2100 nM.

In assay [1], `CCN1C(=O)N(Cc2ccccc2)S(=O)(=O)c2nn(C)cc21` returned a CC50 of 321 µM. In addition, the SI in assay [2] is on record as less than 1. Further, the EC50 in assay [3] was greater than 321000 nM.

For the compound `CN1C(=O)N(Cc2ccc(Cl)cc2)S(=O)(=O)c2cscc21`, the cytotoxic concentration (CC50) in assay [1] is 417 µM. The SI in assay [2] is less than 1. Further, the 50% effective concentration (EC50) in assay [3] was greater than 417000 nM.

Regarding `C#CCN1C(=O)N(Cc2ccccc2)S(=O)(=O)c2cscc21`, in assay [1], the CC50 is greater than 376 µM. In assay [2], the SI is recorded as greater than 376. In assay [3], this compound had an EC50 of 1000 nM.

In assay [1], `CCN1C(=O)N(Cc2ccc(Cl)cc2)S(=O)(=O)c2cscc21` yielded a CC50 of 273 µM. The SI in assay [2] was less than 1. For the same compound, the concentration giving a half-maximal response (EC50) in assay [3] was greater than 273000 nM.

Compound `CCOC(=O)CN1C(=O)N(Cc2ccccc2)S(=O)(=O)c2cscc21` returned a CC50 in assay [1] of 130 µM. Besides, in assay [2], the SI was 18. The same compound showed a half-maximal effective concentration (EC50) in assay [3] of 7400 nM.

On to `O=C1N(Cc2ccccc2Cl)c2cscc2S(=O)(=O)N1Cc1ccccc1`, for which the CC50 in assay [1] was greater than 119 µM. In addition, the SI in assay [2] was greater than 1190. The EC50 in assay [3] worked out at 100 nM.

The compound `CN1C(=O)N(Cc2ccccc2)S(=O)(=O)c2nn(C)cc21` displayed a CC50 in assay [1] of 498 µM. In addition, the SI in assay [2] is less than 1. The compound also yielded a 50% effective concentration (EC50) in assay [3] greater than 498000 nM.

In assay [1], `N#CCN1C(=O)N(Cc2ccccc2)S(=O)(=O)c2ccsc21` had a 50% cytotoxic concentration (CC50) of 219 µM. For the same compound, the SI in assay [2] worked out at 73. Further, in assay [3], the EC50 is 3000 nM.

As for `CCN1C(=O)N(CCc2ccccc2)S(=O)(=O)c2cscc21`, in assay [1], the CC50 was determined as 330 µM. In assay [2], the SI is 38. Further, the EC50 in assay [3] turned out to be 8600 nM.

`CCN1C(=O)N(Cc2ccccc2)S(=O)(=O)c2ccsc21`: it took 374 µM to reach half-maximal cytotoxicity in assay [1] (CC50). The SI in assay [2] is listed as 18. For the same compound, the concentration giving a half-maximal response (EC50) in assay [3] came out at 20500 nM.

Compound `CCN1C(=O)N(Cc2c(Cl)cccc2Cl)S(=O)(=O)c2cscc21` yielded a CC50 in assay [1] of 74.1 µM. The SI in assay [2] was less than 1. The EC50 in assay [3] is greater than 74100 nM.

Consider `Cc1cn([C@H]2C[C@H](N=[N+]=[N-])[C@@H](CO)O2)c(=O)[nH]c1=O` [ZIDOVUDINE], for which the CC50 in assay [1] was determined as 35.6 µM. Further, the concentration for a half-maximal effect (EC50) in assay [3] is 0.7 nM. Further, the SI in assay [4] worked out at 50600.

`Cc1ccnc2c1NC(=O)c1cccnc1N2C1CC1` [NEVIRAPINE] registered a 50% cytotoxic concentration (CC50) in assay [1] of 683 µM. Besides, in assay [2], the SI is 22800. The compound also returned an EC50 in assay [3] of 30 nM.

On to `CN1C(=O)N(Cc2ccccc2Cl)S(=O)(=O)c2cscc21`, for which half-maximal cytotoxicity in assay [1] (CC50) was put at 446 µM. Also, the SI in assay [2] was less than 1. The compound further had an EC50 in assay [3] greater than 446000 nM.

For the compound `N#CCN1C(=O)N(Cc2cccnc2)S(=O)(=O)c2cscc21`, in assay [1], the CC50 is greater than 150 µM. Further, in assay [2], the SI was greater than 750. For the same compound, in assay [3], the EC50 was 200 nM.

For the compound `N#CCN1C(=O)N(Cc2ccccc2)S(=O)(=O)c2sc(Cl)cc21`, the CC50 in assay [1] worked out at 152 µM. For the same compound, in assay [2], the SI was determined as 6. The compound also yielded an EC50 in assay [3] of 24500 nM.

As for `N#CCN1C(=O)N(Cc2cccc(Cl)c2)S(=O)(=O)c2cscc21`, the CC50 in assay [1] was greater than 340 µM. The SI in assay [2] is on record as greater than 3778. Also, it took 90 nM to reach a half-maximal effect in assay [3] (EC50).

With `O=C1N(Cc2cccc(Cl)c2)c2cscc2S(=O)(=O)N1Cc1ccccc1`, in assay [1], the CC50 was greater than 119 µM. Further, the SI in assay [2] is greater than 149. Further, the EC50 in assay [3] was determined as 800 nM.

As to `CN1C(=O)N(Cc2ccccc2)S(=O)(=O)c2ccsc21`, the CC50 in assay [1] is greater than 811 µM. Moreover, in assay [3], the concentration giving a half-maximal response (EC50) was greater than 811000 nM.

On to `O=C1N(Cc2ccccc2)c2cscc2S(=O)(=O)N1Cc1ccccc1`, for which the CC50 in assay [1] is greater than 650 µM. Moreover, the SI in assay [2] is recorded as greater than 296. The compound further yielded an EC50 in assay [3] of 2200 nM.

Compound `C#CCN1C(=O)N(Cc2cccc(Cl)c2)S(=O)(=O)c2cscc21` gave a half-maximal cytotoxic concentration (CC50) in assay [1] of 65.7 µM. Also, the SI in assay [2] turned out to be 657. Further, the midpoint of the response in assay [3], the EC50, lay at 100 nM.

Take `CCCN1C(=O)N(Cc2ccccc2)S(=O)(=O)c2ccsc21`: in assay [1], the CC50 is 403 µM. Besides, in assay [3], the EC50 is greater than 403000 nM.

Consider `N#CCN1C(=O)N(CCc2ccccc2)S(=O)(=O)c2cscc21`, for which the 50% cytotoxic concentration (CC50) in assay [1] is 40.3 µM. In addition, in assay [2], the SI stood at 11. Also, a half-maximal response in assay [3] (EC50) required 3600 nM.

`O=C1N(Cc2ccccc2)c2cc(Cl)sc2S(=O)(=O)N1Cc1ccccc1` registered a cytotoxic concentration (CC50) in assay [1] greater than 119 µM. Also, the SI in assay [2] is on record as greater than 26. The same compound came in with a concentration giving a half-maximal response (EC50) in assay [3] of 4500 nM.

For `O=C1N(Cc2ccccc2)c2sccc2S(=O)(=O)N1Cc1ccccc1`, in assay [1], the half-maximal cytotoxic concentration (CC50) was greater than 650 µM. Besides, the SI in assay [2] was greater than 78. In assay [3], the EC50 is 8300 nM.

Turning to `CN1C(=O)N(Cc2ccccc2)S(=O)(=O)c2cscc21`, the midpoint of cytotoxicity in assay [1], the CC50, lay at 528 µM. Also, the SI in assay [2] was 196. This compound also gave an EC50 in assay [3] of 2700 nM.

For the compound `CCN1C(=O)N(Cc2ccccn2)S(=O)(=O)c2cscc21`, the CC50 in assay [1] is greater than 387 µM. The SI in assay [2] was greater than 9. In assay [3], a half-maximal effect (EC50) was put at 41400 nM.
